≈ marks a conversion by molar mass, not a printed value. Calls of active or inactive are those of the source. The calls are words filed in the database; no cut-off is given here. Residues, ends and D or L forms follow the SMILES beside them. *: point of attachment. Boc = CC(C)(C)OC(=O)*; NHBn = c1ccc(CN*)cc1
Experiments:
[1] = Cytotoxicity against human SKOV3 cells after 48 hrs by neutral red assay; type: cell-based; settings: sk-ov-3, 48 h
Summary of the method: (§1)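 Cells were exposed to peptides up to a highest tested concentration of 10 μg/mL, using a previously reported cytotoxicity protocol.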

[2] = tested on: KB; assay: Cytotoxicity against human KB cells after 48 hrs by neutral red assay; type: cell-based; summary of the method: as §1
[3] = tested on: Vero; assay: Cytotoxicity against African green monkey Vero cells after 48 hrs by neutral red assay; type: cell-based; settings: chlorocebus sabaeus; summary of the method: as §1
[4] = tested on: Mycobacterium intracellulare; assay: Antimicrobial activity against Mycobacterium intracellulare ATCC 23068 after 70 to 74 hrs by Alamar Blue method; type: functional, organism-based
[5] = tested on: Cryptococcus neoformans; assay: Antimicrobial activity against Cryptococcus neoformans ATCC 90113 assessed as growth inhibition after 70 to 74 hrs by CLSI method; type: functional, organism-based
[6] = tested on: SK-MEL; assay: Cytotoxicity against human SK-MEL cells after 48 hrs by neutral red assay; type: cell-based; summary of the method: as §1
[7] = Cytotoxicity against pig LLC-PK cells after 48 hrs by neutral red assay; type: cell-based, Sus scrofa; summary of the method: as §1
[8] = tested on: Cryptococcus neoformans; assay: Antimicrobial activity against Cryptococcus neoformans ATCC 90113 assessed as detectable growth after 70 to 74 hrs by CLSI method; type: functional
[9] = tested on: Cryptococcus neoformans; assay: Antimicrobial activity against Cryptococcus neoformans ATCC 90113 assessed as complete killing after 70 to 74 hrs by CLSI method; type: functional
[10] = tested on: BT-549; assay: Cytotoxicity against human BT549 cells after 48 hrs by neutral red assay; type: cell-based; settings: bt-549, 48 h; summary of the method: as §1

MIC [8]	SMILES	Activity [1]	Activity [2]	Activity [3]	inhibition [4]	IC50 [5]	Activity [6]	Activity [7]	MFC [9]	Activity [10]
inactive	CC(C)c1ncc(C[C@H](NC(=O)OC(C)(C)C)C(=O)N[C@@H](Cc2c[nH]c3ccccc23)C(=O)N[C@@H](Cc2cnc(C(C)C)[nH]2)C(=O)NCc2ccccc2)[nH]1	> 10 µg/mL	> 10 µg/mL	> 10 µg/mL	inactive	Not Active	> 10 µg/mL	> 10 µg/mL	inactive	> 10 µg/mL
inactive	N[C@@H](Cc1cnc(C2CCCC2)[nH]1)C(=O)N[C@@H](Cc1c[nH]c2ccccc12)C(=O)N[C@@H](Cc1cnc(C2CCCC2)[nH]1)C(=O)NCc1ccccc1	> 10 µg/mL	> 10 µg/mL	> 10 µg/mL	inactive	Not Active	> 10 µg/mL	> 10 µg/mL	inactive	> 10 µg/mL
inactive	CC(C)(C)OC(=O)N[C@@H](Cc1cnc(C2CCCC2)[nH]1)C(=O)N[C@@H](Cc1c[nH]c2ccccc12)C(=O)N[C@@H](Cc1cnc(C2CCCC2)[nH]1)C(=O)NCc1ccccc1	> 10 µg/mL	> 10 µg/mL	> 10 µg/mL	inactive		> 10 µg/mL	> 10 µg/mL	inactive	> 10 µg/mL
1.25 µg/mL (≈ 1.71 µM)	N[C@@H](Cc1cnc(C2CCCCC2)[nH]1)C(=O)N[C@@H](Cc1c[nH]c2ccccc12)C(=O)N[C@@H](Cc1cnc(C2CCCCC2)[nH]1)C(=O)NCc1ccccc1	> 10 µg/mL	> 10 µg/mL	> 10 µg/mL	inactive		> 10 µg/mL	> 10 µg/mL		> 10 µg/mL
	N[C@@H](Cc1cnc[nH]1)C(=O)N[C@@H](Cc1c[nH]c2ccccc12)C(=O)N[C@@H](Cc1cnc[nH]1)C(=O)NCc1ccccc1 (H-His-Trp-His-NHBn)	> 10 µg/mL	> 10 µg/mL	> 10 µg/mL	inactive		> 10 µg/mL	> 10 µg/mL	10 µg/mL (≈ 17.6 µM)	> 10 µg/mL
	CC(C)(C)c1ncc(C[C@H](NC(=O)[C@H](Cc2c[nH]c3ccccc23)NC(=O)[C@@H](N)Cc2cnc(C(C)(C)C)[nH]2)C(=O)NCc2ccccc2)[nH]1	> 10 µg/mL	> 10 µg/mL	> 10 µg/mL	inactive		> 10 µg/mL	> 10 µg/mL	20 µg/mL (≈ 29.4 µM)	> 10 µg/mL
	CC(C)(C)OC(=O)N[C@@H](Cc1cnc[nH]1)C(=O)N[C@@H](Cc1c[nH]c2ccccc12)C(=O)N[C@@H](Cc1cnc[nH]1)C(=O)NCc1ccccc1 (Boc-His-Trp-His-NHBn)	> 10 µg/mL	> 10 µg/mL	> 10 µg/mL	inactive		> 10 µg/mL	> 10 µg/mL	1.25 µg/mL (≈ 1.87 µM)	> 10 µg/mL
